# Assays:
# [1] = Apparent oral clearance in HIV-1 infected patient at 500 mg, po bid on day 10 coadministered with 300 mg, po bid zidovudine by LC-MS/MS analysis; type: ADME, organism-based; conditions: human, in vivo
# Procedure, shortened: (§1)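 Untreated Hispanic HIV-1-infected adults (viral load ≥5,000 copies/ml, CD4 ≥200 cells/mm3). Blood was drawn into DCF-containing EDTA tubes on day 1 (0–12 h) and on day 10 (0–48 h post last dose), then stored at −80°C. Plasma was methanol-extracted with an internal standard and run by LC-MS/MS (2–3,000 ng/ml AMDX/DXG; 2–5,000 ng/ml ZDV). Noncompartmental analysis assumed extravascular input; τ = 12 h; geometric means reported; accumulation was taken as AUCτ day 10/day 1.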
# [2] = Tmax in HIV-1 infected patient at 500 mg, po bid on day 10 coadministered with 300 mg, po bid zidovudine by LC-MS/MS analysis; type: ADME, organism-based; conditions: human, in vivo
# Procedure, shortened: (§2)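 Treatment-naive Hispanic HIV-1-infected adults (≥5,000 RNA copies/ml, CD4 ≥200 cells/mm3). Blood drawn after first dose on day 1 (0–12 h) and after last dose on day 10 (0–48 h) into DCF-containing EDTA tubes to block ex vivo deamination, centrifuged, plasma stored −80°C. Methanol extraction with internal standard, LC-MS/MS (linear 2–3,000 ng ml−1 for AMDX and DXG). Noncompartmental analysis assuming extravascular input; geometric means reported.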
# [3] = Apparent oral clearance in HIV-1 infected patient at 500 mg, po bid on day 10 coadministered with 200 mg, po bid zidovudine by LC-MS/MS analysis; type: ADME, organism-based; conditions: human, in vivo; procedure, shortened: as §1
# [4] = AUC (0 to 12 hrs) in HIV-1 infected patient at 500 mg, po bid on day 10 coadministered with 200 mg, po bid zidovudine by LC-MS/MS analysis; type: ADME, organism-based; design: dose 500 mg, time < 12 hr, route oral; conditions: human, plasma; procedure, shortened: as §1
# [5] = Cmax in HIV-1 infected patient at 500 mg, po bid on day 10 coadministered with 300 mg, po bid zidovudine by LC-MS/MS analysis; type: ADME, organism-based; design: dose 500 mg, route oral; conditions: human, in vivo; procedure, shortened: as §1
# [6] = Tmax in HIV-1 infected patient at 500 mg, po bid on day 10 coadministered with 200 mg, po bid zidovudine by LC-MS/MS analysis; type: ADME, organism-based; conditions: human, in vivo; procedure, shortened: as §2
# [7] = Half life in HIV-1 infected patient at 500 mg, po bid on day 10 by LC-MS/MS analysis; type: ADME, organism-based; conditions: human, in vivo; procedure, shortened: as §1
# [8] = Tmax in HIV-1 infected patient at 500 mg, po bid on day 10 by LC-MS/MS analysis; type: ADME, organism-based; conditions: human, in vivo; procedure, shortened: as §2
# [9] = Cmax in HIV-1 infected patient at 500 mg, po bid on day 1 by LC-MS/MS analysis; type: ADME, organism-based; design: dose 500 mg, route oral; conditions: human, in vivo; procedure, shortened: as §1
# Homo sapiens [10] = assay: Ratio of AUC (0 to 12 hrs) in HIV-1 infected patient at 500 mg, po bid on day 10 to AUC (0 to 12 hrs) in HIV-1 infected patient at 500 mg, po bid on day 1; type: ADME, organism-based; conditions: in vivo; procedure, shortened: as §1
# Homo sapiens [11] = assay: Ratio of AUC (0 to 12 hrs) in HIV-1 infected patient at 500 mg, po bid on day 10 coadministered with 300 mg, po bid zidovudine to AUC (0 to 12 hrs) in HIV-1 infected patient at 500 mg, po bid on day 1 coadministered with 300 mg, po bid zidovudine; type: ADME, organism-based; conditions: in vivo; procedure, shortened: as §1
# [12] = Cmax in HIV-1 infected patient at 500 mg, po bid on day 10 coadministered with 200 mg, po bid zidovudine by LC-MS/MS analysis; type: ADME, organism-based; design: dose 500 mg, route oral; conditions: human, in vivo; procedure, shortened: as §1
# [13] = Cmax in HIV-1 infected patient at 500 mg, po bid on day 10 by LC-MS/MS analysis; type: ADME, organism-based; design: dose 500 mg, route oral; conditions: human, in vivo; procedure, shortened: as §1
# [14] = Half life in HIV-1 infected patient at 500 mg, po bid on day 10 coadministered with 300 mg, po bid zidovudine by LC-MS/MS analysis; type: ADME, organism-based; conditions: human, in vivo; procedure, shortened: as §1
# [15] = AUC (0 to 12 hrs) in HIV-1 infected patient at 500 mg, po bid on day 10 by LC-MS/MS analysis; type: ADME, organism-based; design: dose 500 mg, time < 12 hr, route oral; conditions: human, plasma; procedure, shortened: as §1
# [16] = Tmax in HIV-1 infected patient at 500 mg, po bid on day 1 by LC-MS/MS analysis; type: ADME, organism-based; conditions: human, in vivo; procedure, shortened: as §2
# Homo sapiens [17] = assay: Tmax in HIV-1 infected patient assessed as beta-D-dioxolane guanosine level at 500 mg, po bid on day 1 by LC-MS/MS analysis; type: ADME, organism-based; conditions: in vivo; procedure, shortened: as §1
# [18] = AUC (0 to 12 hrs) in HIV-1 infected patient at 500 mg, po bid on day 10 coadministered with 300 mg, po bid zidovudine by LC-MS/MS analysis; type: ADME, organism-based; design: dose 500 mg, time < 12 hr, route oral; conditions: human, plasma; procedure, shortened: as §1
# Homo sapiens [19] = assay: Ratio of AUC (0 to 12 hrs) in HIV-1 infected patient at 500 mg, po bid on day 10 coadministered with 200 mg, po bid zidovudine to AUC (0 to 12 hrs) in HIV-1 infected patient at 500 mg, po bid on day 1 coadministered with 200 mg, po bid zidovudine; type: ADME, organism-based; conditions: in vivo; procedure, shortened: as §1
# [20] = Half life in HIV-1 infected patient at 500 mg, po bid on day 10 coadministered with 200 mg, po bid zidovudine by LC-MS/MS analysis; type: ADME, organism-based; conditions: human, in vivo; procedure, shortened: as §1
# [21] = Half life in HIV-1 infected patient at 500 mg, po bid on day 1 by LC-MS/MS analysis; type: ADME, organism-based; conditions: human, in vivo; procedure, shortened: as §1
# [22] = Apparent oral clearance in HIV-1 infected patient at 500 mg, po bid on day 10 by LC-MS/MS analysis; type: ADME, organism-based; conditions: human, in vivo; procedure, shortened: as §1
# [23] = Drug level in HIV-1 infected patient urine at 200 mg, po bid on day 10 coadministered with 500 mg, po bid amdoxovir by LC-MS/MS analysis; type: ADME, organism-based; conditions: human, read-out: Drug uptake
# Procedure, shortened: (§3)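 At steady state (day 10), urine collected over one 12-h dose interval was analyzed by LC-MS/MS for AMDX, DXG, ZDV and ZDV-5′-O-glucuronide. Samples were diluted 100-fold, and the assay was linear from 1 to 500 μg/ml. Results are expressed as percentage of the dose recovered as each analyte (geometric means). Subjects were untreated HIV-1-infected adults.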
# [24] = Apparent oral clearance in HIV-1 infected patient at 200 mg, po bid on day 10 coadministered with 500 mg, po bid amdoxovir by LC-MS/MS analysis; type: ADME, organism-based; conditions: human, in vivo; procedure, shortened: as §1
# Homo sapiens [25] = species on record: Homo sapiens; assay: Ratio of AUC (0 to 12 hrs) in HIV-1 infected patient on day 10 to AUC ( 0 to 12 hrs) in HIV-1 infected patient on day 1; type: ADME, organism-based; conditions: in vivo
# Procedure, shortened: (§4)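 Untreated Hispanic HIV-infected adults (VL ≥5,000 copies/ml, CD4 ≥200 cells/mm3) dosed orally b.i.d. Plasma sampled 0–12 h after first dose (day 1) and 0–48 h after last dose (day 10) into DCF-containing EDTA tubes, stored −80°C. ZDV measured by validated LC-MS/MS (linear 2–5,000 ng/ml). Noncompartmental analysis assuming extravascular input. Accumulation taken as AUCτ (τ = 12 h) day 10 / AUCτ day 1, as geometric means.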
# [26] = Tmax in HIV-1 infected patient on day 10 by LC-MS/MS analysis; type: ADME, organism-based; conditions: human, in vivo
# Procedure, shortened: (§5)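 Untreated Hispanic HIV-infected adults (VL ≥5,000 copies/ml, CD4 ≥200 cells/mm3) dosed orally b.i.d. for 10 days. Methanol extraction with internal standard, then LC-MS/MS for ZDV. Noncompartmental steady-state Tmax reported as geometric mean.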
# [27] = Tmax in HIV-1 infected patient at 300 mg, po bid on day 10 coadministered with 500 mg, po bid amdoxovir by LC-MS/MS analysis; type: ADME, organism-based; conditions: human, in vivo; procedure, shortened: as §5
# [28] = Half life in HIV-1 infected patient at 300 mg, po bid on day 10 coadministered with 500 mg, po bid amdoxovir by LC-MS/MS analysis; type: ADME, organism-based; conditions: human, in vivo; procedure, shortened: as §1
# [29] = Apparent oral clearance in HIV-1 infected patient at 300 mg, po bid on day 10 coadministered with 500 mg, po bid amdoxovir by LC-MS/MS analysis; type: ADME, organism-based; conditions: human, in vivo; procedure, shortened: as §1
# [30] = Drug level in HIV-1 infected patient urine on day 10 assessed as zidovudine-5-O-glucoronide level by LC-MS/MS analysis; type: ADME; conditions: human, in vivo; procedure, shortened: as §3
# Homo sapiens [31] = assay: Ratio of AUC (0 to 12 hrs) in HIV-1 infected patient at 200 mg, po bid on day 10 coadministered with 500 mg, po bid amdoxovir to AUC (0 to 12 hrs) in HIV-1 infected patient at 200 mg, po bid on day 1 coadministered with 500 mg, po bid amdoxovir; type: ADME, organism-based; conditions: in vivo; procedure, shortened: as §4
# [32] = Drug level in HIV-1 infected patient urine on day 10 by LC-MS/MS analysis; type: ADME; conditions: human, read-out: Drug uptake; procedure, shortened: as §3
# [33] = Tmax in HIV-1 infected patient at 200 mg, po bid on day 10 coadministered with 500 mg, po bid amdoxovir by LC-MS/MS analysis; type: ADME, organism-based; conditions: human, in vivo; procedure, shortened: as §5
# [34] = Drug level in HIV-1 infected patient urine assessed as zidovudine-5-O-glucoronide level at 300 mg, po bid on day 10 coadministered with 500 mg, po bid amdoxovir by LC-MS/MS analysis; type: ADME, organism-based; conditions: human, in vivo; procedure, shortened: as §3
# Homo sapiens [35] = assay: Ratio of AUC (0 to 12 hrs) in HIV-1 infected patient at 300 mg, po bid on day 10 coadministered with 500 mg, po bid amdoxovir to AUC (0 to 12 hrs) in HIV-1 infected patient at 300 mg, po bid on day 1 coadministered with 500 mg, po bid amdoxovir; type: ADME, organism-based; conditions: in vivo; procedure, shortened: as §4
# [36] = Apparent oral clearance in HIV-1 infected patient on day 10 by LC-MS/MS analysis; type: ADME, organism-based; conditions: human, in vivo; procedure, shortened: as §1
# [37] = Drug level in HIV-1 infected patient urine assessed as zidovudine-5-O-glucoronide level at 200 mg, po bid on day 10 coadministered with 500 mg, po bid amdoxovir by LC-MS/MS analysis; type: ADME, organism-based; conditions: human, in vivo; procedure, shortened: as §3
# [38] = Half life in HIV-1 infected patient at 200 mg, po bid on day 10 coadministered with 500 mg, po bid amdoxovir by LC-MS/MS analysis; type: ADME, organism-based; conditions: human, in vivo; procedure, shortened: as §1
# [39] = Half life in HIV-1 infected patient on day 10 by LC-MS/MS analysis; type: ADME, organism-based; conditions: human, in vivo; procedure, shortened: as §1
# [40] = Drug level in HIV-1 infected patient urine at 300 mg, po bid on day 10 coadministered with 500 mg, po bid amdoxovir by LC-MS/MS analysis; type: ADME, organism-based; conditions: human, read-out: Drug uptake; procedure, shortened: as §3
smiles,measurement,setting,value
Nc1nc(N)c2ncn([C@H]3CO[C@@H](CO)O3)c2n1 [AMDOXOVIR],CL/F,[1],63.5 mL/min/kg
same,Tmax,[2],2.5 h
same,CL/F,[3],74.7 mL/min/kg
same,AUC at 12 h,[4],1730 ng·h/mL
same,Cmax,[5],714 ng/mL
same,Tmax,[6],2.5 h
same,half-life,[7],1.4 h
same,Tmax,[8],2 h
same,Cmax,[9],514 ng/mL
same,Ratio AUC,Homo sapiens [10],0.95
same,Ratio AUC,Homo sapiens [11],0.67
same,Cmax,[12],649 ng/mL
same,Cmax,[13],499 ng/mL
same,half-life,[14],1.1 h
same,AUC at 12 h,[15],1330 ng·h/mL
same,Tmax,[16],1 h
same,Tmax,Homo sapiens [17],1 h
same,AUC at 12 h,[18],2090 ng·h/mL
same,Ratio AUC,Homo sapiens [19],0.99
same,half-life,[20],1.7 h
same,half-life,[21],1.3 h
same,CL/F,[22],91.5 mL/min/kg
Cc1cn([C@H]2C[C@H](N=[N+]=[N-])[C@@H](CO)O2)c(=O)[nH]c1=O [ZIDOVUDINE],dose excreted,[23],5.88%
same,CL/F,[24],39 mL/min/kg
same,Ratio AUC,Homo sapiens [25],1.21
same,Tmax,[26],0.5 h
same,Tmax,[27],0.5 h
same,half-life,[28],2.4 h
same,CL/F,[29],30 mL/min/kg
same,Drug uptake,[30],61.15%
same,Ratio AUC,Homo sapiens [31],1.04
same,dose excreted,[32],6.24%
same,Tmax,[33],0.5 h
same,Drug uptake,[34],62.89%
same,Ratio AUC,Homo sapiens [35],0.86
same,CL/F,[36],23.2 mL/min/kg
same,Drug uptake,[37],61.87%
same,half-life,[38],2.5 h
same,half-life,[39],2.2 h
same,dose excreted,[40],6.74%

# — ChEMBL document CHEMBL1671679, “Lack of pharmacokinetic interaction between amdoxovir and reduced- and standard-dose zidovudine in HIV-1-infected individuals” (Antimicrob Agents Chemother, 2010)
